Shown are actives, neighbours in structure and some others; about 3.1% of the full set was active somewhere.
KCNK3 inh = human KCNK3 channel inhibition, primary screen; O14649; CHO-KCNK3 thallium flux, FluxOR fluorescence; stronger effect = lower value; B-score at 10 µM; 340,000 compounds, 0.84% hits; AID 602410;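 active = B-score under library mean minus 4 SD, starting fluorescence ratio at most library mean plus 5 SD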;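 also: more negative B-score means stronger inhibition of thallium flux through KCNK3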
KCNK9 block = inhibitors of human KCNK9 two-pore domain potassium channel; Q9NPC2; HEK293 KCNK9, FluxOR thallium flux fluorescence; stronger effect = lower value; B-score at 10 µM; 310,000 compounds, 1.2% hits;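 active = ratio B-score over 3 SD below the library mean, with starting fluorescence within 5 SD of its mean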;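 also: negative B-score means less thallium flux so channel inhibition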
KCNQ1 inh = inhibitors of human KCNQ1 potassium channel; CHO-K1 KCNQ1, FluxOR thallium flux fluorescence; stronger effect = higher value; B-score at 10 µM; 310,000 compounds, 1.3% hits;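 active = compounds whose thallium flux B-score, printed positive for inhibition, exceeds three library SD while starting fluorescence stays within three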;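 also: channel opened by potassium depolarization with thallium stimulus after 20 min compound exposure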
Target sequence (P51787 whole entry, looked up): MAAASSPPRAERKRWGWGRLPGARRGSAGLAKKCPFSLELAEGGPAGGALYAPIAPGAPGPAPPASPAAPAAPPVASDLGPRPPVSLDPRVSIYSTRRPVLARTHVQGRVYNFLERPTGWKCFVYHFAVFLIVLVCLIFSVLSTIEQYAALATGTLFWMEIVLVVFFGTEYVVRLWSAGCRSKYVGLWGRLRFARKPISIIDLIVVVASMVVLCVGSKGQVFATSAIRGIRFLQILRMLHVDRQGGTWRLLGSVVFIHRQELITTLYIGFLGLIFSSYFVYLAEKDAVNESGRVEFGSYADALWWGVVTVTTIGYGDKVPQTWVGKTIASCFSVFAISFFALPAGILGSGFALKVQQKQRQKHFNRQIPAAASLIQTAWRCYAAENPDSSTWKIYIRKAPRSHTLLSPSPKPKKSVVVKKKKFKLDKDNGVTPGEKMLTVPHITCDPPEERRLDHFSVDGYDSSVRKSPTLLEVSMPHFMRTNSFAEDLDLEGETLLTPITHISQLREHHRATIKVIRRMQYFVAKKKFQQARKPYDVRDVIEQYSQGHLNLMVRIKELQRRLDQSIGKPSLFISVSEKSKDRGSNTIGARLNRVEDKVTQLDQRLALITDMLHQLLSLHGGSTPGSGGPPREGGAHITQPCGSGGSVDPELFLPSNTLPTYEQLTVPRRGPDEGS
KCNQ1 pot = human KCNQ1 channel potentiation or activation | P51787 | CHO-K1 KCNQ1, thallium flux FluxOR fluorescence; stronger effect = higher value | B-score at 10 µM | 310,000 compounds, 0.35% hits | AID 2648;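 active = fluorescence ratio B-score, a plate-corrected score, at least three library SD, with initial intensity B-score within 5 SD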
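assay system = KCNQ1-transfected CHO-K1 cells | medium = assay buffer with matched DMSO | probe or stimulus = depolarizing K+/Tl+ stimulus, K2SO4 and Tl2SO4 each 12.5 mM in 5x stock | dosing = single dose | incubation = dye 90 min, compound 20 min, room temperature | detection = kinetic FluxOR fluorescence, 10 s baseline plus 110 s post-stimulus | evaluation = ratio B score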
hERG rescue = hERG (human) protection from proarrhythmic block. CHO-hERG, FluxOR thallium flux, dofetilide IC70 present. activation (rescue from dofetilide block), less the hit threshold, % at 10 µM. 310,000 compounds, 0.51% hits. AID 1511;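 active = activation above the mean of controls blocked by dofetilide plus 5 SD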;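 also: thallium influx through hERG after potassium depolarization seen as dye fluorescence rise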
KCNQ1 block val = confirmation of human KCNQ1 potassium channel inhibitors | AID 588353 | 1,600 compounds, 93% hits | shares compounds with KCNQ1 inh | inhibition, % at 10 µM | KCNQ1 cell line, FluxOR thallium flux fluorescence;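 active = primary screen active, with duplicate mean exceeding buffer control mean plus 3 SD of buffer wells, cut at about 28% in these data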;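 also: 0% = buffer control ratio and 100% = XE991 inhibitor control ratio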
CHO Tl flux = activity in parental CHO cells lacking KCNQ1; shares compounds with KCNQ1 inh; parental CHO-K1, FluxOR thallium flux fluorescence ratio; stronger effect = lower value; zero means no signal rise above baseline; fluorescence ratio (Tl flux) at 10 µM; 1,600 compounds, 21% hits; AID 588366;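 active = mean of duplicate thallium-flux fluorescence ratios in parental host cells more than 5 SD below the buffer control mean, cut at about 0.38 in these data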;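 also: ratio is peak minus minimum fluorescence divided by baseline fluorescence; actives read low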
KCNQ1 APC inh = blocks human KCNQ1 current in automated patch clamp; KCNQ1-CHO cells; calls only at 10 µM; 490 compounds, 20% hits; shares compounds with KCNQ1 inh;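 active = KCNQ1 current drop exceeding 3 SD of negative control wells, seen in both duplicate runs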;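 also: steady state current during a 2 s step from -80 to +40 mV; negative values mean current inhibition and positive values mean potentiation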
KCNQ2 inh = rat KCNQ2 inhibition in KCNQ1 inhibitor specificity screen | AID 651746 | KCNQ2 cells, FluxOR thallium flux fluorescence | 1,600 compounds, 71% hits | inhibition, % at 10 µM | shares compounds with KCNQ1 inh;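 active = mean percent inhibition of the KCNQ2 thallium signal more than 5 SD above the buffer-only control wells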;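 also: KCNQ2 expressed in CHO cells; 0% = buffer control wells and 100% = XE-991 inhibitor control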
KCNQ1-KCNE1 inh = selectivity of KCNQ1 inhibitors: inhibition of human KCNQ1/KCNE1 channel; shares compounds with KCNQ1 inh; KCNQ1/KCNE1 cells, FluxOR thallium flux fluorescence; 1,600 compounds, 77% hits; AID 652147; inhibition, % at 10 µM;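 active = mean percent inhibition of duplicate wells above the buffer-only control mean plus 3 SD of those controls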;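 also: 0% = buffer only wells and 100% = XE-991 inhibitor control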
* marks the source's active call; other numbers are inactive results.

Results for O=C(O)CN1C(=O)/C(=C\c2cc(Br)ccc2OCc2ccc(Cl)cc2)SC1=S ?
KCNK3 inh: inactive; KCNK9 block: inactive; KCNQ1 inh: inactive; KCNQ1 pot: inactive; hERG rescue: -1

What do the screens show for `O=C(CCC1CCCCC1)Nc1nnc(C(F)(F)F)s1`?
KCNK3 inh: inactive; KCNK9 block: inactive; KCNQ1 inh: 6*; KCNQ1 pot: inactive; hERG rescue: 0; KCNQ1 block val: 64*; CHO Tl flux: 0.54; KCNQ2 inh: inactive; KCNQ1-KCNE1 inh: 34%*

What do the screens show for `CN(Cc1ccccc1Cl)C(=O)CNC(=O)C12CC3CC(CC(C3)C1)C2`?
KCNK3 inh: inactive

What do the screens show for `Cc1ccc(C(=O)Nc2nc(=O)n(C(=O)CC(C)C)s2)cc1`?
KCNK3 inh: inactive; KCNK9 block: inactive; KCNQ1 inh: 6*; KCNQ1 pot: inactive; hERG rescue: 2; KCNQ1 block val: 34*; CHO Tl flux: 0.61; KCNQ2 inh: inactive; KCNQ1-KCNE1 inh: inactive

Results for CC1CCCC(NC(=S)Nc2cccc(S(=O)(=O)N(C)C)c2)C1C (configuration not stated) ?
KCNK3 inh: inactive; KCNK9 block: inactive; KCNQ1 inh: 8*; KCNQ1 pot: inactive; hERG rescue: -14; KCNQ1 block val: 35*; CHO Tl flux: 0.51; KCNQ2 inh: inactive; KCNQ1-KCNE1 inh: inactive

What do the screens show for `O=C(OCc1ccc([N+](=O)[O-])cc1)c1cc(=O)c2ccccc2o1`?
KCNK3 inh: inactive; KCNK9 block: inactive; KCNQ1 inh: inactive; KCNQ1 pot: inactive; hERG rescue: -6

What do the screens show for `COc1ccc(NC(=O)c2c(Nc3ccccc3)sc(C(=O)c3ccc(F)cc3)c2N)cc1`?
KCNK3 inh: inactive; KCNK9 block: inactive; KCNQ1 inh: inactive; KCNQ1 pot: inactive; hERG rescue: -6

How did CC[C@@H]1CC=C[C@H]2[C@H]1C(=O)N(Cc1ccccc1)[C@H]2c1ccoc1 do in these assays?
KCNK3 inh: inactive; KCNK9 block: inactive; KCNQ1 inh: 9*; KCNQ1 pot: inactive; hERG rescue: -29; KCNQ1 block val: 78*; CHO Tl flux: 0.38*; KCNQ2 inh: 104%*; KCNQ1-KCNE1 inh: 114%*

How did O=C(Nc1ccc(S(=O)(=O)N2CCCC2)cc1)C1CCN(S(=O)(=O)c2ccc(F)cc2)CC1 do in these assays?
KCNK3 inh: inactive; KCNK9 block: inactive; KCNQ1 inh: inactive; KCNQ1 pot: inactive; hERG rescue: -13

What do the screens show for `Cc1nn(-c2ccccc2)c(N2CCCC2)c1/C=N/NC(=O)c1cc(-c2ccccc2)nc2ccccc12`?
KCNK3 inh: inactive; KCNK9 block: inactive; KCNQ1 inh: inactive; KCNQ1 pot: inactive; hERG rescue: -21

How did c1ccc(CC2CCN(c3ncnc4sccc34)CC2)cc1 do in these assays?
KCNK3 inh: inactive; KCNK9 block: inactive; KCNQ1 inh: 8*; KCNQ1 pot: inactive; hERG rescue: -32; KCNQ1 block val: 136*; CHO Tl flux: 0.33*; KCNQ2 inh: 89%*; KCNQ1-KCNE1 inh: 176%*

Results for CCCCCCCCn1ccc(=N)cc1 ?
KCNK3 inh: inactive; KCNK9 block: inactive; KCNQ1 inh: inactive; KCNQ1 pot: inactive; hERG rescue: -15

Results for COc1ccc(CNC(=O)C[C@H]2C(=O)N(Cc3ccccc3)C[C@@H]2Cc2ccccc2)cc1 ?
KCNK3 inh: inactive; KCNK9 block: inactive; KCNQ1 inh: inactive; KCNQ1 pot: inactive; hERG rescue: -3

What do the screens show for `CCN(CCCNC(=O)c1cc2c(-c3cccc(OC)c3)nn(C)c2s1)Cc1ccccc1`?
KCNK3 inh: inactive; KCNK9 block: inactive; KCNQ1 inh: inactive; KCNQ1 pot: inactive; hERG rescue: -13

How did COc1ccc2[nH]c3c(c2c1)CCN1C(=O)C(CC(=O)NCCCn2ccnc2)C[C@H](C(=O)N(C(C)C)C(C)C)[C@@]31C (some centres not stated) do in these assays?
KCNK3 inh: inactive

How did Cc1sc(NC(=O)CSc2ncn(-c3ccccc3)n2)nc1-c1ccccc1 do in these assays?
KCNK3 inh: inactive; KCNK9 block: inactive; KCNQ1 inh: 6*; KCNQ1 pot: inactive; hERG rescue: -2; KCNQ1 block val: 32*; CHO Tl flux: 0.48; KCNQ2 inh: 77%*; KCNQ1-KCNE1 inh: inactive

How did COc1cc(C2c3cc4c(cc3OC(NCc3ccccc3)C2C)OCO4)cc(OC)c1OC (configuration not stated) do in these assays?
KCNK3 inh: inactive

Results for O=C(NC(NNc1ccc([N+](=O)[O-])cc1)(C(F)(F)F)C(F)(F)F)c1ccccc1Cl ?
KCNK3 inh: inactive; KCNK9 block: inactive; KCNQ1 inh: inactive; KCNQ1 pot: inactive; hERG rescue: -9

What do the screens show for `S=C(NCCc1cccc(Cl)c1)NC1CCCCC1`?
KCNK3 inh: inactive; KCNK9 block: inactive; KCNQ1 inh: 8*; KCNQ1 pot: inactive; hERG rescue: -10; KCNQ1 block val: 64*; CHO Tl flux: 0.44; KCNQ2 inh: 74%*; KCNQ1-KCNE1 inh: 56%*

Results for CCC1(C)Cc2ccccc2-c2nc(-c3ccccc3)oc(=O)c21 (configuration not stated) ?
KCNK3 inh: inactive; KCNK9 block: inactive; KCNQ1 inh: 8*; KCNQ1 pot: inactive; hERG rescue: -13; KCNQ1 block val: 92*; CHO Tl flux: 0.49; KCNQ1 APC inh: inactive; KCNQ2 inh: 102%*; KCNQ1-KCNE1 inh: 104%*

Screening data as filed in PubChem BioAssay.
